Bioassay records from PubChem.
UCH37 inh – blocks the human deubiquitinase UCH37; purified proteasome/UCH37, Ub-AMC cleavage fluorescence; inhibition, % (no concentration beside the values); hit rate 0.33% among 330,000;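 active means mean inhibition over replicate wells above about 20%, limit read from the data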;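 further: 0% = compound-free wells with enzyme and 100% = wells lacking proteasome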
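System: Proteasome-associated human UCH37 deubiquitinase; Input: 0.15 nM proteasome in added enzyme buffer; Also added: Ub-AMC substrate from 1 µM stock; Incubation: 30 min compound-proteasome preincubation then 25 min substrate reaction, room temperature; Detection: fluorescence, ex 355 nm, em 460 nm; Read-out: % inhibition of Ub-AMC cleavage fluorescence; Benchmarks: no-proteasome and no-compound wells.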
GASC-1 inh – blocks human GASC-1 demethylase activity. hit rate 0.069% among 330,000. GST-JMJD2C(1-420) H3K9me3 demethylation, DELFIA europium. Q9H3R0. inhibition, % at 2.35 µM;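 active means more than half of a compound's replicate wells show inhibition beyond 50%, single wells judged on their own value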;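 further: signal counts dimethyl H3K9 product captured on neutravidin plate; 0% = median of DMSO wells and 100% = 0.3 times that DMSO median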
APOBEC3G inh – inhibitors of human APOBEC3G DNA deaminase | recombinant A3G, ssDNA deamination FAM/TAMRA fluorescence | inhibition, % at 20 µM | hit rate 0.28% among 330,000 | Q9HC16;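 active means inhibition of at least 40% at 20 µM, with no more than 30% in the related APOBEC3A deaminase screen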;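 further: plate controls were DMSO wells with A3G for no effect and wells lacking A3G enzyme for full effect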
Target sequence (Q9HC16 whole entry, looked up): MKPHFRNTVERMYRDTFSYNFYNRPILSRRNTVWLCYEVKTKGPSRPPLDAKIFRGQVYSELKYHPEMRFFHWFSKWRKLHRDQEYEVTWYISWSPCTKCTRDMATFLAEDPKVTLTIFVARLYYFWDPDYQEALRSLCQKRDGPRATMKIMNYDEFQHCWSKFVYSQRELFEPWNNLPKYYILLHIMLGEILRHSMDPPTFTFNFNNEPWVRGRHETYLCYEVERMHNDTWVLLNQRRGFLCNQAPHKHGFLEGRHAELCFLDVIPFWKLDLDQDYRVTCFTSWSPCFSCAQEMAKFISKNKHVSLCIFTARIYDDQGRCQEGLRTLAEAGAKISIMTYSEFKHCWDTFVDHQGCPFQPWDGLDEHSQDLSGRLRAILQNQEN
APOBEC3A inh – human APOBEC3A DNA deaminase inhibition. recombinant A3A, FAM/TAMRA ssDNA deamination fluorescence. inhibition, % at 20 µM. hit rate 0.41% among 330,000;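 active means at least 40% inhibition at 20 µM here, with at most 30% in a related deaminase screen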;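 further: plate controls were A3A with DMSO for no effect and wells lacking A3A enzyme for full effect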
APOBEC3G confirm – confirmation of human APOBEC3G DNA deaminase inhibitors | shares compounds with APOBEC3G inh | recombinant A3G ssDNA deaminase, UDG/FAM-TAMRA fluorescence | inhibition, % at 20 µM | hit rate 72% among 890 | AID 493152;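 active means inhibition reaching a set limit in any replicate at 20 µM, the limit being 80% of the first screen's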
UDG ctr A3G – counter-screen for APOBEC3G inhibitors: E. coli UDG | shares compounds with APOBEC3G inh | UDG counterscreen, FAM/TAMRA oligo fluorescence | inhibition, % at 20 µM | 710 tested, under 10 active;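 active means compounds giving 40% or more inhibition at 20 µM in any one of the three replicates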;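 further: plate controls were DMSO wells with UDG and oligo for no effect and DMSO wells lacking both for full effect; inhibitors lower the FAM signal released by uracil excision and alkaline cleavage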
Target sequence (P12295 whole entry, looked up): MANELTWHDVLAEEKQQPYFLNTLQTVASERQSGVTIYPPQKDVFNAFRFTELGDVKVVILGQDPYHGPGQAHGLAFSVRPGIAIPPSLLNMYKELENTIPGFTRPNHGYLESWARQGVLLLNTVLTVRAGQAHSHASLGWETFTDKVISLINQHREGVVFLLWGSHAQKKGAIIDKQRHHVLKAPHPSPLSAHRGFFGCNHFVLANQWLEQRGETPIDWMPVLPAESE
Active calls of the source: *; i = inactive; · = not tested or not shown. Shown are actives, neighbours in structure and some others; about 0.97% of the full set was active somewhere.

SMILES | UCH37 inh | GASC-1 inh | APOBEC3G inh | APOBEC3A inh | APOBEC3G confirm | UDG ctr A3G
O=C(CSc1nc2ccccc2s1)NN=Cc1ccc(C(=O)O)cc1 | 1 | · | · | · | · | ·
CCCC(C)c1nnc(NC(=O)c2cc(C(=O)OC)cc([N+](=O)[O-])c2)s1 (stereo not given) | 7 | -8 | 60* | 10 | 73* | 1
O=C(Nc1nccs1)[C@@H]1CCCN1C(=O)c1cccs1 | 1 | -11 | -7 | -5 | · | ·
CN(CC(=O)Nc1n[nH]c(=S)s1)S(=O)(=O)c1cccc2cccnc12 | 2 | -1 | 75* | -5 | 95* | 8
O=[N+]([O-])c1cccc(C=NNC2=NCCCCC2)c1 | 0 | · | · | · | · | ·
O=C(CNC(c1ccccc1)c1ccccc1)Nc1ccccc1Br | 2 | 7 | 50* | -4 | -6 | 0
COc1ccnc(N2CCN(c3cccc(C(F)(F)F)c3)CC2)c1C#N | -3 | -8 | 47* | 1 | 1 | ·
COc1ccc(-c2[nH]ncc2C=NNC(=O)c2ccc(C(C)(C)C)cc2)cc1OC | 2 | · | · | · | · | ·
COC(=O)[C@H](CC(C)C)NC(=O)c1cc2c(cn1)[nH]c1ccccc12 | -15 | -7 | 58* | 1 | 63* | ·
O=C(CC1CCCC1)Nc1cc(S(=O)(=O)N2CCOCC2)ccc1O | -1 | 6 | 57* | 4 | 33* | -2
CC(C)(C)OC(=O)NCCC(=O)NN=Cc1ccc2ncccc2c1 | 2 | · | · | · | · | ·
COc1cc(S(=O)(=O)Nc2ccc(C)cc2)ccc1N=Cc1c(C)[nH]n(-c2ccccc2)c1=O | -1 | 16 | 38 | 0 | · | ·
Cc1ccc(CN(Cc2ccccc2)C(=S)NCC(=O)NCc2cccnc2)o1 | -2 | 1 | 45* | -4 | 7 | 3
C=CCn1c(-c2cccc(OCC)c2)n[nH]c1=S | 1 | -13 | 32 | -5 | · | ·
CCN(CC)c1ccc(NC(=O)c2ccccc2)cc1S(=O)(=O)Nc1ccccc1OC | -1 | 0 | 50* | 4 | 48* | 1
COc1ccc(OC)c2c1C(=O)C(Cl)=C(Cl)C2=O | · | -30 | 88* | -6 | 92* | -2
Cc1ccc(-c2cn3c(=S)[nH]nc3s2)cc1 | 2 | -7 | 80* | 3 | 66* | -4
C=CCNC(=S)NN=Cc1ccc(-c2ccc(OC)cc2)o1 | -34 | · | · | · | · | ·
COc1cc(C2Nc3ccccc3C(=O)N2c2ccccc2OC)ccc1O (stereo not given) | -164 | -6 | -3 | -1 | · | ·
CCOC(=O)c1sc(NC(=O)CSc2n[nH]c(-c3ccccc3)n2)c(C#N)c1C | · | -5 | 47* | 2 | 32* | -2
O=C(CSc1nc2ccccc2[nH]1)NN=Cc1ccncc1 | 4 | · | · | · | · | ·
CC1=C(SCCC#N)S/C(=C2\SC(C)=C(SCCC#N)S2)S1 | 10 | 22 | 69* | 3 | 47* | -3
C=CCn1c(-c2ccc3ncccc3c2)n[nH]c1=S | 1 | 0 | 56* | 1 | 60* | -4
O=C(Cc1cccc([N+](=O)[O-])c1)Nc1cccc(C(=O)N2CCOCC2)c1 | -1 | 12 | -7 | -3 | · | ·
O=C(Oc1c(Br)cc(C(=S)N2CCOCC2)cc1Br)c1ccc(Cl)cc1 | 3 | 2 | 62* | 2 | 20* | -2
SMILES | UCH37 inh | GASC-1 inh | APOBEC3G inh | APOBEC3A inh | APOBEC3G confirm | UDG ctr A3G
COc1cc(Cl)c(S(=O)(=O)N2CCCC2)cc1Cl | · | 1 | -13 | -4 | · | ·
Cc1ccccc1N(CC(=O)NN=Cc1ccccc1Cl)C(=O)c1ccccc1 | 1 | · | · | · | · | ·
C/C(=N\Nc1ccccc1C)c1cccnc1 | · | -7 | 61* | -5 | 12 | 1
Cc1ccccc1-c1nc2ccccc2c(=O)n1N=Cc1ccccc1[N+](=O)[O-] | 3 | · | · | · | · | ·
CN1CCN(C=Nc2c(C#N)cnn2Cc2ccccc2)CC1 | 4 | · | · | · | · | ·
CSc1nc(=NC(C)=O)ss1 | 2 | 39 | 51* | -2 | 43* | 0
N#CC1=C(N)NC(SCc2ccc(Cl)cc2)=C(C#N)C12CCCCC2 | 0 | -16 | -4 | -2 | · | ·
COC(C(=O)Nc1ccc(NC(=O)C(OC)c2ccccc2)cc1)c1ccccc1 (stereo not given) | 4 | 32 | 2 | 2 | · | ·
Nc1ccccc1Sc1nc2ccccc2[nH]1 | 3 | 10 | 57* | 0 | 2 | ·
COc1cc(C=NNc2nc(=O)[nH]nc2C)cc(OC)c1O | 15 | · | · | · | · | ·
CCNc1nc(SC(C)C(=O)Nc2ccccc2)nc(N2CCOCC2)n1 (stereo not given) | 0 | -76 | -3 | -1 | · | ·
CCOc1ccc(C=NNC(=O)CN2CCSCC2)cc1 | 6 | · | · | · | · | ·
C(=NN=Cc1ccccc1)c1ccccc1 | 6 | · | · | · | · | ·
O=C(CC1SC(=Nc2ccccc2)N(CCCO)C1=O)Nc1ccc(Cl)cc1 (stereo not given) | 2 | · | -5 | -2 | · | ·
O=C(CC(c1ccc(F)cc1)c1ccco1)Nc1nccs1 (stereo not given) | 0 | 19 | 53* | 2 | 0 | ·
CC(=O)c1sc2nc(-c3cccs3)ccc2c1N | -47 | 4 | 44* | 6 | 31* | -2
C#CCOCCOCCOCCNc1nc(N2CCN(C(=O)Cn3cc(CC(C)O)nn3)CC2)nc(N2CCN(C(=O)[C@H]([C@@H](C)O)n3cc(CCCCN)nn3)CC2)n1 (stereo not given in full) | -1 | · | · | · | · | ·
CC(C)NS(=O)(=O)c1ccc(CCC(=O)N2CCc3ccccc3C2)cc1 | 3 | 7 | -6 | -2 | · | ·
COc1ccc(S(=O)(=O)N2CCCC2)c(Cl)c1Cl | 3 | i | -2 | 2 | · | ·
CCC(=O)n1nc(-c2ccc(Cl)cc2)nc1N | -1 | 57 | 46* | -1 | -9 | -4
COc1cc(/C=N/n2c(-c3ccccc3)n[nH]c2=S)cc(OC)c1O | · | 13 | 48* | -10 | 64* | -7
Cc1ccc(C)c(Cn2cnc3c(cnn3C(C)(C)C)c2=O)c1 | -1 | -2 | 58* | 1 | 0 | ·
COc1cccc(C=NNc2nnc3c(n2)[nH]c2ccccc23)c1OC | 3 | · | · | · | · | ·
